Square brackets hold non-standard residues; d marks the D form. Peptide text beside a SMILES is read from it. * marks the point of attachment. Palmitoyl = CCCCCCCCCCCCCCCC(=O)*; NMeF = CN[C@@H](Cc1ccccc1)C(=O)O; Undecanoyl = CCCCCCCCCCC(=O)*; Cbz = O=C(OCc1ccccc1)*; NHOH = ON*
Target: not listed separately
Assay: Inhibition of rat recombinant Rab geranylgeranyltransferase iin presence of canine Rab7 and rat REP1 by NBD-FPP based continuous fluorimetric assay
Conditions: not given
How it was run: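 Continuous fluorometric assay in 96/384-well format: 3 μM Rab7, 3 μM REP1, 9 μM NBD-FPP and 400 nM RabGGTase, with or without inhibitor. IC50 was calculated from three independent measurements.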

Row | IC50 | Compound
1 | 26 µM | CCCCCCCCCCCCCCC(=O)N[C@@H](Cc1c[nH]cn1)C(=O)N[C@@H](Cc1ccccc1)C(=O)N[C@@H](Cc1ccc(O)cc1)CN(C)CCc1ccccn1
2 | 45 µM | O=C(CNC(=O)c1coc(-c2ccccc2)n1)N[C@@H](Cc1ccccc1)C(=O)N[C@@H](Cc1c[nH]cn1)C(=O)O
3 | 11.6 µM | CCCCCCCCCCCOc1ccc(C(=O)N[C@@H](Cc2ccc(O)cc2)C(=O)N[C@@H](Cc2ccc(O)cc2)C(=O)N[C@@H](Cc2ccc(O)cc2)C(=O)NCCCCN)cc1
4 | 19 µM | CCCCCc1ccc(CCC(=O)N[C@H](Cc2c[nH]cn2)C(=O)N(C)[C@H](CN[C@@H](Cc2ccccc2)C(=O)O)Cc2ccccc2)cc1
5 | > 100 µM | CCCCC(=O)N[C@@H](Cc1c[nH]cn1)C(=O)N[C@@H](Cc1ccccc1)C(=O)N[C@@H](Cc1ccc(O)cc1)CN(C)CCc1ccccn1
6 | 41 µM | O=C(CNC(=O)c1csc(-c2cccs2)n1)N[C@@H](Cc1ccccc1)C(=O)N[C@@H](Cc1c[nH]cn1)C(=O)O
7 | 12.1 µM | CCCCCCCCCCCOc1ccc(C(=O)N[C@@H](Cc2c[nH]cn2)C(=O)N[C@@H](Cc2c[nH]cn2)C(=O)N[C@@H](Cc2c[nH]cn2)C(=O)N(C)CCc2ccccn2)cc1
8 | 19.3 µM | CN(C(=O)[C@H](Cc1c[nH]cn1)NC(=O)OCc1ccccc1OCc1ccccc1)[C@H](CN[C@@H](Cc1ccccc1)C(=O)O)Cc1ccc(O)cc1
9 | 24 µM | CCCCCCCCCCCOc1ccc(C(=O)N[C@@H](Cc2c[nH]cn2)C(=O)N[C@@H](Cc2c[nH]cn2)C(=O)N[C@@H](Cc2c[nH]cn2)C(=O)NCCCCN)cc1
10 | 3.9 µM | CCCCCCCCCCC(=O)N[C@@H](Cc1ccc(O)cc1)C(=O)N[C@@H](Cc1c[nH]cn1)C(=O)N[C@@H](Cc1ccc(O)cc1)C(=O)OC (Undecanoyl-Tyr-His-Tyr-OMe)
11 | 7.1 µM | CCCCCCCCCCC(=O)N[C@@H](Cc1ccc(O)cc1)C(=O)N[C@@H](Cc1c[nH]cn1)C(=O)N[C@@H](Cc1ccc(O)cc1)C(=O)NCCCCN
12 | > 50 µM | Cc1nc(C(=O)NCC(=O)N[C@@H](Cc2ccccc2)C(=O)N[C@@H](Cc2c[nH]cn2)C(=O)O)c(C)o1
13 | 12.3 µM | CCCCCCCCCCCOc1ccc(C(=O)N[C@@H](Cc2c[nH]cn2)C(=O)N[C@@H](Cc2ccc(O)cc2)C(=O)N[C@@H](Cc2ccccc2)C(=O)NCCCn2ccnc2)cc1
14 | 37 µM | O=C(CNC(=O)c1csc(-c2cccnc2)n1)N[C@@H](Cc1ccccc1)C(=O)N[C@@H](Cc1cn(C(c2ccccc2)(c2ccccc2)c2ccccc2)cn1)C(=O)O
15 | > 50 µM | O=C(CNC(=O)c1coc(-c2ccccc2)n1)N[C@@H](Cc1ccccc1)C(=O)N[C@@H](Cc1cn(Cc2ccccc2)cn1)C(=O)O
16 | 13.6 µM | CN(C(=O)[C@H](Cc1c[nH]cn1)NC(=O)OCc1ccccc1)[C@@H](Cc1ccccc1)C(=O)N[C@H](Cc1ccc(O)cc1)C(=O)NO
17 | 36 µM | O=C(CNC(=O)c1csc(-c2cccs2)n1)N[C@@H](Cc1ccccc1)C(=O)N[C@@H](Cc1cn(C(c2ccccc2)(c2ccccc2)c2ccccc2)cn1)C(=O)O
18 | 15.2 µM | CCC/C=C\c1ccccc1/C=C/C(=O)N[C@H](Cc1c[nH]cn1)C(=O)N(C)[C@H](CN[C@H](Cc1ccccc1)C(=O)O)Cc1ccc(O)cc1
19 | > 50 µM | O=C(CNC(=O)[C@H](Cc1c[nH]cn1)NC(=O)c1coc(-c2ccccc2)n1)N[C@@H](Cc1c[nH]cn1)C(=O)O
20 | 15.6 µM | CN(C(=O)[C@@H](Cc1c[nH]cn1)NC(=O)OCc1ccccc1OCc1ccccc1)[C@H](CN[C@@H](Cc1ccccc1)C(=O)O)Cc1ccc(O)cc1
21 | > 50 µM | O=C(CNC(=O)[C@H](Cc1c[nH]cn1)NC(=O)c1coc(-c2ccccc2)n1)N[C@@H](Cc1ccccc1)C(=O)O
22 | > 50 µM | CC(C)(C)OC(=O)n1cnc(C[C@H](NC(=O)[C@H](Cc2ccccc2)NC(=O)CNC(=O)c2coc(-c3ccccc3)n2)C(=O)O)c1
23 | > 50 µM | O=C(CNC(=O)c1csc(-c2cccnc2)n1)N[C@@H](Cc1ccccc1)C(=O)N[C@@H](Cc1c[nH]cn1)C(=O)O
24 | 30 µM | O=C(CNC(=O)[C@H](Cc1cn(C(c2ccccc2)(c2ccccc2)c2ccccc2)cn1)NC(=O)c1coc(-c2ccccc2)n1)N[C@@H](Cc1ccccc1)C(=O)O
25 | 11 µM | CCCCCc1ccc(CCC(=O)N[C@H](Cc2ccc(O)cc2)C(=O)N[C@@H](Cc2ccc(O)cc2)C(=O)N[C@@H](Cc2ccccc2)C(=O)O)cc1
26 | 19.1 µM | CCCCCc1ccc(CCC(=O)N[C@H](Cc2ccc(O)cc2)C(=O)N[C@@H](Cc2ccc(O)cc2)C(=O)N[C@@H](C[Si]2(C)CCCCC2)C(=O)O)cc1
27 | 22.7 µM | CN(C(=O)[C@@H](Cc1c[nH]cn1)NC(=O)/C=C/c1ccc(-c2ccccc2)cc1)[C@H](CN[C@@H](Cc1ccc(O)cc1)C(=O)O)Cc1ccc(O)cc1
28 | 46 µM | Cc1nc(C(=O)NCC(=O)N[C@@H](Cc2ccccc2)C(=O)N[C@@H](Cc2cn(C(c3ccccc3)(c3ccccc3)c3ccccc3)cn2)C(=O)O)c(C)o1
29 | > 100 µM | CCCCCCCCCCC(=O)N[C@@H](Cc1c[nH]cn1)C(=O)N[C@@H](Cc1c[nH]cn1)C(=O)N[C@@H](Cc1ccc(O)cc1)C(=O)NCCc1ccccn1

Row | Compound | IC50
30 | CCCCCCCCCCC(=O)N[C@@H](Cc1c[nH]cn1)C(=O)N[C@@H](Cc1c[nH]cn1)C(=O)N[C@@H](Cc1ccc(O)cc1)C(=O)NCCCCN | 5.2 µM

Species: Rattus norvegicus
Assay: Inhibition of rat recombinant Rab geranylgeranyltransferase at 100 uM in presence of canine Rab7 and rat REP1 NBD-FPP based continuous fluorimetric assay
Conditions: not given
How it was run: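 Continuous fluorometric assay in 96/384-well format: 3 μM Rab7, 3 μM REP1, 9 μM NBD-FPP and 400 nM RabGGTase, with or without inhibitor. […] IC50 was calculated from three independent measurements.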

Row | inhibition | Compound
31 | 7% | CCCCCCCCCCCOc1ccc(C(=O)N[C@@H](Cc2c[nH]cn2)C(=O)N[C@@H](Cc2ccc(O)cc2)C(=O)N[C@@H](Cc2ccccc2)C(=O)NCCCn2ccnc2)cc1
32 | 80% | CCCCCCCCCCC(=O)N[C@@H](Cc1c[nH]cn1)C(=O)N[C@@H](Cc1c[nH]cn1)C(=O)N[C@@H](Cc1ccc(O)cc1)C(=O)NCCc1ccccn1
33 | 89% | O=C(CCNC(=O)[C@H](Cc1c[nH]cn1)NC(=O)OCc1ccccc1)N[C@@H](Cc1ccc(O)cc1)C(=O)NCC(O)CO (stereo partly specified)
34 | 98% | COC(=O)[C@H](CCC(N)=O)NC(=O)[C@H](NC(=O)[C@H]1CCCN1C(=O)c1ccc([N+](=O)[O-])c(NC(C)=O)c1)C(C)C
35 | 90% | O=C(CNC(=O)[C@H](Cc1ccc(O)cc1)NC(=O)c1ccc(F)cc1F)N[C@@H](Cc1ccc(O)cc1)C(=O)O
36 | 5% | C[C@H](NC(=O)CCc1ccccc1)C(=O)N[C@@H](Cc1ccccc1)C(=O)N[C@@H](CCC(N)=O)C(=O)NNc1ccccc1
37 | 74% | O=C(CNC(=O)[C@H](Cc1ccc(O)cc1)NC(=O)c1ccc(F)cc1)N[C@@H](Cc1ccc(O)cc1)C(=O)NC1CCCCC1
38 | 47% | CCCCCCCCCCC(=O)N[C@@H](Cc1ccc(O)cc1)C(=O)N[C@@H](Cc1c[nH]cn1)C(=O)N[C@@H](Cc1c[nH]cn1)C(=O)NOC(C)(C)C
39 | 88% | O=C(N[C@@H](Cc1ccc(O)cc1)C(=O)N[C@@H](Cc1ccc(O)cc1)C(=O)N[C@@H](Cc1ccc(O)cc1)C(=O)NC1CCCCC1)c1ccc(F)cc1F
40 | 73% | CCCCCCCCCCC(=O)N[C@@H](Cc1ccc(O)cc1)C(=O)N[C@@H](Cc1c[nH]cn1)C(=O)N[C@@H](Cc1c[nH]cn1)C(=O)NCCCCN
41 | 77% | CCCCCCCCCCC(=O)N[C@@H](Cc1c[nH]cn1)C(=O)N[C@@H](Cc1c[nH]cn1)C(=O)N[C@@H](CO)C(=O)OC (Undecanoyl-His-His-Ser-OMe)
42 | 88% | CCCCCCCCCCCNC(=O)[C@H](Cc1ccc(O)cc1)NC(=O)CNC(=O)[C@H](Cc1ccc(O)cc1)NC(=O)CCc1ccc(F)cc1
43 | 93% | CCCCCCCCCCCCCCCC(=O)N[C@@H](Cc1ccc(O)cc1)C(=O)N[C@@H](Cc1ccc(O)cc1)C(=O)N[C@@H](Cc1ccc(O)cc1)C(=O)O (Palmitoyl-Tyr-Tyr-Tyr-OH)
44 | 45% | CCCCCCCCCCC(=O)N[C@@H](Cc1c[nH]cn1)C(=O)N[C@@H](Cc1ccccc1)C(=O)N[C@@H](Cc1ccc(O)cc1)C(N)=O (Undecanoyl-His-Phe-Tyr-NH2)
45 | 52% | CCCCCCCCCCOc1ccc(C(=O)N[C@@H](Cc2c[nH]cn2)C(=O)N[C@@H](Cc2c[nH]cn2)C(=O)N[C@@H](CO)C(=O)NCCCn2ccnc2)cc1
46 | 90% | COC(=O)[C@H](Cc1ccc(O)cc1)NC(=O)CNC(=O)[C@H](Cc1ccc(O)cc1)NC(=O)CCc1ccc(F)cc1
47 | 77% | CC(=O)Nc1cc(C(=O)N2CCC[C@@H]2C(=O)N[C@@H](C(=O)N[C@@H](CCC(N)=O)C(=O)NN)C(C)C)ccc1[N+](=O)[O-]
48 | 106% | CC[C@H](C)[C@H](NC(=O)c1ccc(-c2ccccc2)cc1)C(=O)N[C@@H](C(=O)N[C@@H](CCC(N)=O)C(=O)Nc1cccc(Br)n1)C(C)C
49 | 32% | CC(C)(C)Oc1ccc(C[C@H](NC(=O)c2coc(-c3ccccc3)n2)C(=O)NCC(=O)N[C@@H](Cc2c[nH]c3ccccc23)C(=O)O)cc1
50 | 65% | CCCCCCCCCCC(=O)N[C@@H](Cc1c[nH]cn1)C(=O)N[C@@H](Cc1cnc[nH]1)C(=O)N[C@@H](Cc1ccc(O)cc1)C(=O)NCC(O)CO (stereo partly specified)
51 | 46% | CN(C(=O)[C@@H](Cc1ccc(O)cc1)NC(=O)OCc1ccccc1)[C@@H](Cc1ccccc1)C(=O)N[C@@H](Cc1ccc(O)cc1)C(=O)O

Row | Compound | inhibition
52 | O=C(CNC(=O)[C@H](Cc1c[nH]cn1)NC(=O)OCc1ccccc1)N[C@@H](Cc1ccc(O)cc1)C(=O)NCCCn1ccnc1 | 85%

Tested on: COS-7 (Chlorocebus aethiops)
Assay: Inhibition of recombinant Rab geranylgeranyltransferase expressed in COS-7 cells assessed as inhibition of geranylgeranylation of EYFP-Rab7 protein by Western blot
Design: concentration or dose not given beside the values
Conditions: dose or concentration not given here

Row | Compound | inhibition
53 | CN(C(=O)[C@H](Cc1cnc[nH]1)NC(=O)OCc1ccccc1)[C@@H](Cc1ccccc1)C(=O)N[C@@H](Cc1c[nH]c2ccccc12)C(=O)NO (Cbz-His-[NMeF]-Trp-{NHOH}) | 70%
54 | O=C(O)C(O)(Cc1cccnc1)P(=O)(O)O (stereo unspecified) | 70%

Tested on: COS-7 (Chlorocebus aethiops)
Assay: Inhibition of recombinant Rab geranylgeranyltransferase expressed in COS-7 cells assessed as inhibition of geranylgeranylation of EYFP-Rab7 protein at 10 to 100 uM by Western blot relative to compactin
Conditions: not given

Row | Compound | Activity
55 | CN(C(=O)[C@H](Cc1cnc[nH]1)NC(=O)OCc1ccccc1)[C@@H](Cc1ccccc1)C(=O)N[C@@H](Cc1c[nH]c2ccccc12)C(=O)NO (Cbz-His-[NMeF]-Trp-{NHOH}) | Dose-dependent effect
56 | O=C(O)C(O)(Cc1cccnc1)P(=O)(O)O (stereo unspecified) | Dose-dependent effect
